Experimental data published in ChEMBL document CHEMBL3525967, “In vitro glucuronidation of the antibacterial triclocarban and its oxidative metabolites” (Drug Metab Dispos, 2012).

How the values were obtained:
[1] = system: Liver microsome; test: Drug metabolism in Sprague-Dawley rat liver microsomes assessed as N-glucuronide-triclocarban formation incubated for 5 mins prior to UDPGA addition measured after 5 to 30 mins by LC-UV analysis; type: ADME
Procedure, shortened: (§1)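 Microsomes or UGT Supersomes (5 µg protein) were held 15 min on ice with alamethicin in 100 mM potassium phosphate pH 7.4. TCC was added at 10 µM (2% DMSO) with 10 mM MgCl2 and 10 mM saccharolactone, pre-warmed 5 min at 37 °C, then started with UDPGA. Samples at 5, 10, 15 and 30 min were quenched in ACN. Product was read by LC-UV at 265 nm; rate came from regression over time, three incubations.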

[2] = Drug excretion in human urine; type: ADME; details: read-out: Drug excretion
[3] = target: T1, UDP-glucuronosyltransferase 1A7 (Homo sapiens, UniProt Q9HAW7); test: Drug metabolism assessed as human UGT1A7-mediated N-glucuronide-triclocarban formation expressed in baculovirus infected insect sf9 cells incubated for 5 mins prior to UDPGA addition measured after 5 to 30 mins by LC-UV analysis; type: ADME; procedure, shortened: as §1
T1 sequence (Q9HAW7 whole entry): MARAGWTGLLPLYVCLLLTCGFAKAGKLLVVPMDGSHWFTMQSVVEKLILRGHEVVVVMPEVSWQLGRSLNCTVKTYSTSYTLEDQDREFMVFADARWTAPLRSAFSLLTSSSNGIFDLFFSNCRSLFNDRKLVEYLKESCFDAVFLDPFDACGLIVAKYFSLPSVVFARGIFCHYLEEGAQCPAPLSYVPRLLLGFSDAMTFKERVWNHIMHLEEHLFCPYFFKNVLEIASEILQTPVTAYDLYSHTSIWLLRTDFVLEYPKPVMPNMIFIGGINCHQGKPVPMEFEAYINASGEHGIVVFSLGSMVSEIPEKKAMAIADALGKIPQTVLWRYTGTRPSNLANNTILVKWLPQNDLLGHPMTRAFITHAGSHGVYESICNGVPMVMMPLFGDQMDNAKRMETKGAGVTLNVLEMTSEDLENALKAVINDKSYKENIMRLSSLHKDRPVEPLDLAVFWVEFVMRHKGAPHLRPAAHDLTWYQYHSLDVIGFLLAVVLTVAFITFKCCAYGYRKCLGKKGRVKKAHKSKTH

[4] = target: T2, UDP-glucuronosyltransferase 2B4 (Homo sapiens, UniProt P06133); test: Drug metabolism assessed as human UGT2B4-mediated N-glucuronide-triclocarban formation expressed in baculovirus infected insect sf9 cells incubated for 5 mins prior to UDPGA addition measured after 5 to 30 mins by LC-UV analysis; type: ADME; procedure, shortened: as §1
T2 sequence (P06133 whole entry): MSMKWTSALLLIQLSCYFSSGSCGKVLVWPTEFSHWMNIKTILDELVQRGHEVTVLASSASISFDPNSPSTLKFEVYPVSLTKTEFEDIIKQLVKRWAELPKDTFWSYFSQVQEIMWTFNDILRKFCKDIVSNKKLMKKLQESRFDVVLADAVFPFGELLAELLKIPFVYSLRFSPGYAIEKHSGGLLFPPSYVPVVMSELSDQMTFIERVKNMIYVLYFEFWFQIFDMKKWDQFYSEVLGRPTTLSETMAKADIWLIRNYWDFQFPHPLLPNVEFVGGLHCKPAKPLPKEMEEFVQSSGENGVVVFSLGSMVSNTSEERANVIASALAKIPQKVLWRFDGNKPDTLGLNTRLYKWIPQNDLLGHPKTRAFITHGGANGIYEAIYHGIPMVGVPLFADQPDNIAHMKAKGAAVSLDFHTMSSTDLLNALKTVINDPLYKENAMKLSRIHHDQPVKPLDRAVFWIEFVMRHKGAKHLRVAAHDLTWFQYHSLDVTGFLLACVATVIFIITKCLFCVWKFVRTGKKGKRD

[5] = Drug excretion in Swiss webster mouse urine assessed as 2'-O-glucuronide-triclocarban formation at 5 mg/kg, po by LC-MS analysis; type: ADME, organism-based; parameters: dose 5 mg/kg, route oral; details: in vivo
Procedure, shortened: (§2)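 Mice were housed two per metabolic cage, with blank urine collected over the 24 h before dosing. TCC was given by oral gavage as a 1 mg/mL solution in 20/80 DMSO/PEG400 (v/v) at 5 mg/kg. Urine was collected at 0-24 h and 24-48 h and analysed by online LC-MS. Values are the mean of two independent experiments.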

[6] = Drug excretion in Swiss webster mouse urine assessed as 3'-O-glucuronide-triclocarban formation at 5 mg/kg, po by LC-MS analysis; type: ADME, organism-based; parameters: dose 5 mg/kg, route oral; details: in vivo; procedure, shortened: as §2
[7] = target: T3, UDP-glucuronosyltransferase 1A9 (Homo sapiens, UniProt O60656); test: Drug metabolism assessed as human UGT1A9-mediated N'-glucuronide-triclocarban formation expressed in baculovirus infected insect sf9 cells incubated for 5 mins prior to UDPGA addition measured after 30 mins by LC-ESI-MS analysis; type: ADME; details: sf9, 0.5 h
T3 sequence (O60656 whole entry): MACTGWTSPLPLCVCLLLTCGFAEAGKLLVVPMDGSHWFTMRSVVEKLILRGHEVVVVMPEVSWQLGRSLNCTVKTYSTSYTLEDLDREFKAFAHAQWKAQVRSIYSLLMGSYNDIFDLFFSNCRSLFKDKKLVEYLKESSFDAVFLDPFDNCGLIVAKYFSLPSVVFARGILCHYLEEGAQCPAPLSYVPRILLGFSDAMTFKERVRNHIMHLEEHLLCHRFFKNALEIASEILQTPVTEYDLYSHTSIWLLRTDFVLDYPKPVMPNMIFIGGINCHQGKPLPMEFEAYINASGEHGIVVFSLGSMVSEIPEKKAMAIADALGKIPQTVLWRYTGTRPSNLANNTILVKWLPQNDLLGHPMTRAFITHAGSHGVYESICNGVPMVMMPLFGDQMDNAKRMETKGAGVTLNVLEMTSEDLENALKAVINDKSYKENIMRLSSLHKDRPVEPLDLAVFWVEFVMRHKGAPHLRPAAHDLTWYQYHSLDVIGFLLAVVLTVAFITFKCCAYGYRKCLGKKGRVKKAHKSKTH
Procedure, shortened: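 TCC was incubated at 10 µM (2% DMSO) in 100 mM phosphate pH 7.4 with alamethicin-treated microsomes or Supersomes, 10 mM MgCl2 and 10 mM saccharolactone. After 5 min pre-incubation at 37 °C, UDPGA was added to start the reaction. Protein was raised up to 2 mg/mL. Samples were quenched in ACN with 1 µM DCC internal standard, centrifuged, and N-glucuronides detected by LC-ESI-MS/MS in SRM mode.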

[8] = Drug metabolism in human kidney microsomes assessed as N'-glucuronide-triclocarban formation incubated for 5 mins prior to UDPGA addition measured after 5 to 30 mins by LC-UV analysis; type: ADME
Procedure, shortened: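 Pooled human kidney or liver microsomes (liver: 25 mixed-gender donors), 5 µg protein, in 200 µL 100 mM potassium phosphate pH 7.4. Alamethicin pre-treated on ice 15 min. Final 10 µM TCC (2% DMSO), with 10 mM MgCl2 and 10 mM saccharolactone, preincubated 5 min at 37 °C. Started with UDPGA (20 mM stock). Sampled at 5, 10, 15 and 30 min into ACN containing 1 µM DCC internal standard.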

## O=C(Nc1ccc(Cl)cc1)Nc1ccc(Cl)c(Cl)c1 [TRICLOCARBAN]
[1]
  Drug metabolism: metabolite_not_detected
[2]
  dose excreted: 25%
[3]
  Drug metabolism: metabolite_not_detected
[4]
  Drug metabolism: metabolite_not_detected
[5]
  Drug excretion: metabolite_detected
[6]
  Drug excretion: metabolite_detected
[7]
  Drug metabolism: metabolite_detected
[8]
  Drug metabolism: metabolite_not_detected
